For data set [1], the system named is BV-2. Briefly: Antineuroinflammatory activity in […] cells assessed as inhibition of LPS-induced nitric oxide production at 10 uM treated 30 mins before LPS challenge measured after 24 hrs by Griess reaction. The data set is classed as functional. The method in brief: (§1)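 BV-2 cells at 3 × 10⁴ cells/well in DMEM with 5% FBS at 37 °C, 5% CO₂. Cells were pretreated 30 min, then given LPS 100 ng/ml for 24 h. Supernatant was mixed 1:1 with Griess reagent (1% sulfanilamide, 0.1% naphthylethylenediamine in 5% phosphoric acid). Absorbance at 570 nm was read after 10 min against a sodium nitrite standard.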

Data set [2] relates to N2a. Briefly: Antineuroinflammatory activity in LPS-stimulated […] cells in conditioned media assessed as inhibition of Bax expression in […] cells treated 30 mins before LPS challenge measured at 5 to 20 uM after 24 hrs by Western blot analysis. Type of data set: functional, cell-based. The method in brief:
(§2)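 BV-2 cells pretreated with 5, 10 or 20 µM for 30 min, then LPS 100 ng/ml for 24 h. Conditioned media were collected and applied to N2a cells for 24 h. Lysates were run on 8–12% SDS-PAGE and transferred to nitrocellulose. Blots were probed 12 h with primary antibodies (cleaved caspase-3, Bax, Bcl-2), then HRP secondary 1 h at room temperature, ECL detection and densitometry. Mean ± S.E.M. of three independent experiments.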

Data set [3] concerns c-Jun N-terminal kinase, JNK (Mus musculus). Briefly: Inhibition of LPS-induced JNK kinase phosphorylation in mouse BV2 cells after 30 mins by Western blot analysis. Conditions: BV-2.
Data set [4] deals with BV-2. Briefly: Antineuroinflammatory activity in […] cells assessed as inhibition of LPS-induced TNFalpha production treated 30 mins before LPS challenge measured after 24 hrs by ELISA. The data set is classed as functional, cell-based. The method in brief: (§3)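 BV-2 cells plated at 1.5 × 10⁶ cells/well and pretreated for 30 min. Cells were then exposed to LPS 100 ng/ml for 24 h. IL-1β and TNF-α in culture medium were quantified by immunoassay kit. Mean ± S.E.M. of three independent experiments.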

The test system of data set [5] is BV-2. The data set can be described thus: Antineuroinflammatory activity in […] cells assessed as inhibition of LPS-induced IL-1beta production treated 30 mins before LPS challenge measured after 24 hrs by ELISA. The data set is classed as functional, cell-based. Summed up:
as §3

In data set [6] the test system is N2a. Briefly: Antineuroinflammatory activity in LPS-stimulated […] cells in conditioned media assessed as inhibition of caspase-3 activation in […] cells treated 30 mins before LPS challenge measured at 5 to 20 uM after 24 hrs by Western blot analysis. Type of data set: functional, cell-based. Summed up:
as §2

Data set [7] has as its system BV-2. Briefly: Cytotoxicity against LPS-induced […] cells assessed as cell viability after 24 hrs by MTT assay. Type of data set: cell-based. Conditions: bv-2, 24 h. Summed up: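 BV-2 viability measured by MTT after 30 min pretreatment with 5, 10 or 20 µM, followed by LPS 100 ng/ml for 24 h. Mean ± S.E.M. of three independent experiments.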
Data set [8] relates to N2a. The data set can be described thus: Antineuroinflammatory activity in LPS-stimulated […] cells in conditioned media assessed as inhibition of DNA fragmentation in […] cells treated 30 mins before LPS challenge measured after 24 hrs by Gel electrophoresis. Type of data set: functional, cell-based. The method in brief: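 BV-2 cells pretreated with 5, 10 or 20 µM for 30 min, then stimulated with LPS 100 ng/ml for 24 h. Conditioned media were applied to N2a cells for 24 h. Cells were scraped and pelleted at 7500 rpm for 5 min. DNA fragmentation was resolved by gel electrophoresis alongside vehicle CM and LPS-with-vehicle CM lanes.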

Data set [9] concerns N2a. Briefly: Antineuroinflammatory activity in LPS-stimulated […] cells in conditioned media assessed as recovery of Bcl-2 expression in […] cells treated 30 mins before LPS challenge measured at 5 to 20 uM after 24 hrs by Western blot analysis. The data set is classed as functional, cell-based. Summed up:
as §2

Data set [10] relates to BV-2. The data set can be described thus: Antineuroinflammatory activity in […] cells assessed as inhibition of LPS-induced COX2 expression at 5 to 20 uM after 6 hrs by Western blot analysis. Type of data set: functional, cell-based. The method in brief:
(§4)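 BV-2 cells exposed to LPS 100 ng/ml with or without 5–20 µM for 6 h. Lysates were run on 8–12% SDS-PAGE and transferred to nitrocellulose. Blots were probed 12 h for iNOS or COX-2, then HRP secondary 1 h at room temperature, ECL detection and densitometry. Three independent experiments.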

Data set [11] deals with MAP kinase p38 (Mus musculus). The data set can be described thus: Inhibition of LPS-induced p38 kinase phosphorylation in mouse BV2 cells after 30 mins by Western blot analysis. Conditions: BV-2.
For data set [12], the system named is N2a. The data set can be described thus: Antineuroinflammatory activity in LPS-stimulated […] cells in conditioned media assessed as inhibition of […] cell death treated 30 mins before LPS challenge measured after 24 hrs by MTT assay. Type of data set: functional, cell-based. Summed up: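 BV-2 cells (DMEM, 5% FBS) pretreated with 5, 10 or 20 µM for 30 min, then LPS 100 ng/ml for 24 h. Conditioned media were transferred to N2a cells (DMEM, 10% FBS) for 24 h, and N2a viability was read by MTT. Mean ± S.E.M. of three independent experiments; one-way ANOVA with Tukey post test.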

Data set [13] concerns BV-2. Briefly: Antineuroinflammatory activity in […] cells assessed as inhibition of LPS-induced PGE2 production at 5 to 20 uM treated 30 mins before LPS challenge measured after 24 hrs by competitive enzyme immunoassay. The data set is classed as functional, cell-based. The method in brief: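 BV-2 cells plated at 1.5 × 10⁶ cells/well and pretreated with 5, 10 or 20 µM for 30 min. LPS 100 ng/ml was then added for 24 h. PGE₂ in medium was measured by competitive enzyme immunoassay kit. Mean ± S.E.M. of three independent experiments.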

Data set [14] deals with BV-2. The data set can be described thus: Antineuroinflammatory activity in […] cells assessed as inhibition of LPS-induced iNOS expression at 5 to 20 uM after 6 hrs by Western blot analysis. Type of data set: functional, cell-based. Summed up:
as §4

The subject of data set [15] is BV-2. Briefly: Inhibition of LPS-induced ERK kinase phosphorylation in […] cells after 30 mins by Western blot analysis. Type of data set: cell-based. The method in brief:
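BV-2 cells exposed to LPS 100 ng/ml with or without 5–20 µM for 30 min. Lysates were run on 8–12% SDS-PAGE and transferred to nitrocellulose. Blots were probed 12 h for phospho-p38, -JNK or -ERK, then HRP secondary 1 h at room temperature, ECL detection and densitometry.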

Data set [16] has as its system BV-2. The data set can be described thus: Antineuroinflammatory activity in […] cells assessed as inhibition of LPS-induced nitric oxide production at 5 to 20 uM treated 30 mins before LPS challenge measured after 24 hrs by Griess reaction. The data set is classed as functional, cell-based. Summed up:
as §1

The source made the active and inactive calls. The rule behind the calls is not given here.

Take `O=c1cc(-c2ccccc2)oc2cc(O)cc(O)c12`: in the data set on BV-2 [1], the inhibition result is “Active”.

In the case of `CCOC(=O)C1=C(C)NC(=S)NC1c1cccc(Oc2ccccc2)c1` (stereo not drawn), the inhibition entry in the data set with N2a [2], in the data set with N2a [6], in the data set on N2a [8], with BV-2 [10], in the data set on N2a [12] and with BV-2 [13] was “Active” in each case. The inhibition result in the data set with BV-2 [14] is “Active”. The inhibition entry (in data set [3]; in the data set on BV-2 [4]; with BV-2 [5]; in data set [11]; with BV-2 [15]) was “Dose-dependent effect” in each case. Also, the Activity result in the data set on BV-2 [7] is given as “Non-toxic”. Also, the outcome in the data set on N2a [9] was Active. Besides, the inhibition at 10 µM with BV-2 [1] (Mus musculus, BV-2, read-out: INH) came to 51%.

For the compound `CCOC(=O)C1=C(C)NC(=O)NC1c1cc(Cl)ccc1O` (stereo not drawn), the inhibition result with BV-2 [16] is “Active”.

Consider `CCOC(=O)C1=C(C)NC(=O)NC1c1cccc(Oc2ccccc2)c1` (stereo not drawn), for which the inhibition result with BV-2 [16] was “Active”.
